Calls of active or inactive are those of the source. No cut-off for these calls is given here.
Legend:
Rattus norvegicus [1] = experiment: Antiallergic activity in Wistar Charles River rat assessed as inhibition of histamine-induced passive cutaneous anaphylaxis at 50 mg/kg, ip relative to control; type: functional; conditions: route intraperitoneal
Rattus norvegicus [2] = experiment: Antiallergic activity in Wistar Charles River rat assessed as inhibition of histamine-induced passive cutaneous anaphylaxis at 10 mg/kg, iv relative to control; type: functional
Rattus norvegicus [3] = experiment: Antiallergic activity in Wistar Charles River rat assessed as inhibition of histamine-induced passive cutaneous anaphylaxis at 3 mg/kg, iv relative to control; type: functional
Rattus norvegicus [4] = experiment: Antiallergic activity in Wistar Charles River rat assessed as inhibition of histamine-induced passive cutaneous anaphylaxis at 1 mg/kg, iv relative to control; type: functional
Rattus norvegicus [5] = experiment: Antiallergic activity in Wistar Charles River rat assessed as inhibition of histamine-induced passive cutaneous anaphylaxis at 100 mg/kg, po relative to control; type: functional
Homo sapiens [6] = experiment: Antiallergic activity in po dosed human assessed as oral active dose; type: functional
Rattus norvegicus [7] = experiment: Antiallergic activity in po dosed Wistar rat assessed as inhibition of ovalbumin-induced passive cutaneous anaphylaxis relative to DSCG; type: functional
Rattus norvegicus [8] = experiment: Antiallergic activity in po dosed Wistar rat assessed as inhibition of ovalbumin-induced passive cutaneous anaphylaxis; type: functional
In short: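 Male Charles River Wistar rats, 170-210 g. Reaginic egg-albumin antiserum was raised with Bordetella pertussis or Al(OH)3, then diluted to give a 15-mm wheal and injected intradermally (0.1 mL) into shaved back skin. After 48 h, drug or saline was given, then 2.5 mg Evans blue plus 5 mg egg albumin in saline. Each site was scored as diameter (mm) × dye-intensity grade (0.5-4), summed per group of 5 or 7 rats and compared with saline controls.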

Rattus norvegicus [9] = experiment: Antiallergic activity in Wistar Charles River rat assessed as inhibition of histamine-induced passive cutaneous anaphylaxis at 30 mg/kg, po relative to control; type: functional
Rattus norvegicus [10] = experiment: Antiallergic activity in Wistar Charles River rat assessed as inhibition of histamine-induced passive cutaneous anaphylaxis at 10 mg/kg, po relative to control; type: functional
Homo sapiens [11] = experiment: Antiallergic activity in po dosed human assessed as concentration required to inhibit antigen-induced clinical asthma; type: functional
Rattus norvegicus [12] = experiment: Antiallergic activity in po dosed rat assessed as inhibition of antigen-induced passive cutaneous anaphylaxis relative to DSCG; type: functional
Rattus norvegicus [13] = experiment: Antiallergic activity in po dosed rat assessed as inhibition of antigen-induced passive cutaneous anaphylaxis; type: functional
Rattus norvegicus [14] = experiment: Antiallergic activity in Wistar Charles River rat assessed as inhibition of histamine-induced passive cutaneous anaphylaxis at 0.1 mg/kg, iv relative to control; type: functional
Rattus norvegicus [15] = experiment: Antiallergic activity in Wistar Charles River rat assessed as inhibition of histamine-induced passive cutaneous anaphylaxis at 30 mg/kg, iv relative to control; type: functional
Rattus norvegicus [16] = experiment: Antiallergic activity in po dosed Wistar Charles River rat assessed as inhibition of histamine-induced passive cutaneous anaphylaxis; type: functional
Cavia porcellus = experiment: Inhibition of histamine-induced bronchoconstriction in guinea pig up to 100 mg/kg, po; type: functional, organism-based; set-up: dose 100 mg/kg
Rattus norvegicus [17] = experiment: Antiallergic activity in Wistar Charles River rat assessed as inhibition of histamine-induced passive cutaneous anaphylaxis at 3 mg/kg, po relative to control; type: functional
Rattus norvegicus [18] = experiment: Antiallergic activity in Wistar Charles River rat assessed as inhibition of histamine-induced passive cutaneous anaphylaxis at 1 mg/kg, po relative to control; type: functional
Rattus norvegicus [19] = experiment: Inhibition of carrageenan-induced foot edema in rat at 10 mg/kg, po; type: functional, organism-based; set-up: dose 10 mg/kg
Rattus norvegicus [20] = experiment: Antiallergic activity in po dosed rat assessed as inhibition of passive cutaneous anaphylaxis; type: functional
Rattus norvegicus [21] = experiment: Antiallergic activity in Wistar Charles River rat assessed as inhibition of histamine-induced passive cutaneous anaphylaxis at 30 mg/kg, ip relative to control; type: functional; conditions: route intraperitoneal

## O=C(O)c1nc2c(Br)cc(Br)cc2c(=O)[nH]1
Rattus norvegicus [1]
  inhibition in vivo at 50 mg/kg: 0%

## CCOC(=O)c1nc2ncccc2c(=O)[nH]1
Rattus norvegicus [2]
  inhibition in vivo at 10 mg/kg: 96%
Rattus norvegicus [3]
  inhibition in vivo at 3 mg/kg: 66%
Rattus norvegicus [4]
  inhibition in vivo at 1 mg/kg: 6%
Rattus norvegicus [5]
  Activity: inactive

## O=C(O)CCc1nc2cc3ccccc3cc2c(=O)[nH]1
Rattus norvegicus [2]
  inhibition in vivo at 10 mg/kg: 7%

## O=C(O)c1nc2c(C(F)(F)F)cc(Cl)cc2c(=O)[nH]1
Rattus norvegicus [2]
  inhibition in vivo at 10 mg/kg: 0%

## O=C(O)c1nc2ccccc2c(=O)[nH]1
Rattus norvegicus [2]
  inhibition in vivo at 10 mg/kg: 52%

## Cc1cc2c(cc1C)C(=O)C([N+](=O)[O-])C2=O
Homo sapiens [6]
  Activity: 2 mg/kg
Rattus norvegicus [7]
  fold change (FC): 25
Rattus norvegicus [8]
  ED50: 1 mg/kg

## O=C(O)c1nc2nc3ccccc3cc2c(=O)[nH]1
Rattus norvegicus [4]
  inhibition in vivo at 1 mg/kg: 92%
Rattus norvegicus [9]
  inhibition in vivo at 30 mg/kg: 57%
Rattus norvegicus [10]
  inhibition in vivo at 10 mg/kg: 0%
Rattus norvegicus [5]
  inhibition in vivo at 100 mg/kg: 96%

## O=c1[nH]c(=O)c2cc3ccccc3nc2[nH]1
Rattus norvegicus [3]
  inhibition in vivo at 3 mg/kg: 41%

## CCCc1c2c(c(O)c3c(=O)cc(C(=O)O)oc13)CCCC2 [PROXICROMIL]
Homo sapiens [11]
  Activity: 4.6 mg
Rattus norvegicus [12]
  fold change (FC): 0.19
Rattus norvegicus [13]
  ED50: 15.5 mg/kg

## CCc1ccc2occ(-c3nnn[nH]3)c(=O)c2c1
Rattus norvegicus [12]
  fold change (FC): 4
Rattus norvegicus [13]
  ED50: 7 mg/kg

## CCOC(=O)c1nc2cc(OC(=O)c3ccccc3)c(OC)cc2c(=O)[nH]1
Rattus norvegicus [2]
  inhibition in vivo at 10 mg/kg: 14%

## O=C(O)c1nc2cc3ccccc3cc2c(=O)[nH]1
Rattus norvegicus [2]
  inhibition in vivo at 10 mg/kg: 100%
Rattus norvegicus [3]
  inhibition in vivo at 3 mg/kg: 36%
Rattus norvegicus [4]
  inhibition in vivo at 1 mg/kg: 14%
Rattus norvegicus [5]
  inhibition in vivo at 100 mg/kg: 0%

## O=C([O-])c1cc(=O)c2c(OCC(O)COc3cccc4oc(C(=O)[O-])cc(=O)c34)cccc2o1.[Na+].[Na+] [CROMOLYN SODIUM]
Rattus norvegicus [2]
  inhibition in vivo at 10 mg/kg: 90%
Rattus norvegicus [3]
  inhibition in vivo at 3 mg/kg: 77%
Rattus norvegicus [4]
  inhibition in vivo at 1 mg/kg: 55%
Rattus norvegicus [14]
  inhibition in vivo at 0.1 mg/kg: 14%
Rattus norvegicus [15]
  inhibition in vivo at 30 mg/kg: 99%
Rattus norvegicus [5]
  Activity: inactive
Rattus norvegicus [16]
  ED50: 1 mg/kg

## O=C(O)c1cc(=O)c2cc3c(=O)cc(C(=O)O)[nH]c3c(Cl)c2[nH]1
Rattus norvegicus [12]
  fold change (FC): 50
Rattus norvegicus [13]
  ED50: < 25.5 mg/kg

## O=C(O)c1nc2ccc([N+](=O)[O-])cc2c(=O)[nH]1
Rattus norvegicus [15]
  inhibition in vivo at 30 mg/kg: 67%

## O=c1[nH]cnc2nc3ccccc3cc12
Rattus norvegicus [2]
  inhibition in vivo at 10 mg/kg: 4%
Rattus norvegicus [3]
  inhibition in vivo at 3 mg/kg: 33%

## CCOC(=O)c1nc(O)c2cc3ccccc3nc2n1
Rattus norvegicus [2]
  inhibition: inactive
Rattus norvegicus [4]
  inhibition in vivo at 1 mg/kg: 98%
Cavia porcellus
  inhibition: inactive
Rattus norvegicus [14]
  inhibition in vivo at 0.1 mg/kg: 47%
Rattus norvegicus [17]
  inhibition in vivo at 3 mg/kg: 53%
Rattus norvegicus [18]
  inhibition in vivo at 1 mg/kg: 12%
Rattus norvegicus [9]
  inhibition in vivo at 30 mg/kg: 72%
Rattus norvegicus [10]
  inhibition in vivo at 10 mg/kg: 75%
Rattus norvegicus [5]
  inhibition in vivo at 100 mg/kg: 80%
Rattus norvegicus [16]
  ED50: 3 mg/kg
Rattus norvegicus [19]
  inhibition: inactive

## O=c1[nH]cnc2cc3ccccc3cc12
Rattus norvegicus [3]
  inhibition in vivo at 3 mg/kg: 31%

## CCOC(=O)c1nc2cc(OC)c(OC)cc2c(=O)[nH]1
Rattus norvegicus [15]
  inhibition in vivo at 30 mg/kg: 80%
Rattus norvegicus [5]
  Activity: inactive

## CCOC(=O)CCc1n[nH]c2ccc(CC)cc2c1=O
Rattus norvegicus [20]
  ED50: 4 mg/kg

## CCOC(=O)c1nc2cc3ccccc3cc2c(=O)[nH]1
Rattus norvegicus [21]
  inhibition in vivo at 30 mg/kg: 27%
Rattus norvegicus [5]
  inhibition in vivo at 100 mg/kg: 38%

## COc1cccc2c(=O)c(CO)coc12
Rattus norvegicus [20]
  ED50: 2 mg/kg

## CCOC(=O)c1nc2c(C(F)(F)F)cc(Cl)cc2c(=O)[nH]1
Rattus norvegicus [2]
  inhibition in vivo at 10 mg/kg: 0%

## COc1cc2nc(C(=O)O)[nH]c(=O)c2cc1OC
Rattus norvegicus [15]
  inhibition in vivo at 30 mg/kg: 69%
Rattus norvegicus [5]
  Activity: inactive

## Cc1nc(O)c2cc3ccccc3cc2n1
Rattus norvegicus [3]
  inhibition in vivo at 3 mg/kg: 15%

## CCCOc1ccccc1-c1nc2[nH]nnc2c(=O)[nH]1 [ZAPRINAST]
Rattus norvegicus [20]
  ED50: 0.2 mg/kg
